Reference: ChEMBL document CHEMBL5649170, “Sustained microglial depletion with CSF1R inhibitor impairs parenchymal plaque development in an Alzheimer's disease model” (Nat Commun, 2019)
pIC50: −log10 of the molar value.

Experiments:
[1] = test system: Mus musculus; experiment: Antialzheimer activity in 5XFAD mouse assessed as average plaque volume in […] cortex at 75 ppm administered as rodent chow starting from 1.5 months and measured after 5 months by immunolabeling based confocal microscopic analysis (reference value: 789.31 to 1314.37 microm3); type: functional; details: route po, time 3.5 months, 2555 h
Procedure, shortened: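 5xFAD mice fed PLX3397 at 75 ppm in AIN-76A chow from 1.5 to 5 months of age; retrosplenial and somatosensory cortex sections stained with Thio-S and immunolabeled for IBA1; confocal imaging, IBA1+ cells and plaques quantified per region; two-tailed independent t-test, n = 4–5 per group, mean ± SEM.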

[2] = biological target: Tyrosine-protein kinase receptor UFO (Homo sapiens, UniProt P30530); experiment: Inhibition of AXL (unknown origin)
[3] = biological target: Cyclin-dependent kinase 1/cyclin B1 (Homo sapiens, UniProt P06493); experiment: Inhibition of CDK1/CyclinB (unknown origin); type: protein-complex assay
[4] = biological target: Tyrosine-protein kinase CSK (Homo sapiens, UniProt P41240); experiment: Inhibition of CSK (unknown origin)
[5] = biological target: MAP kinase-activated protein kinase 5 (Homo sapiens, UniProt Q8IW41); experiment: Inhibition of MAPKAPK5 (unknown origin)
[6] = biological target: Serine/threonine-protein kinase MARK2 (Homo sapiens, UniProt Q7KZI7); experiment: Inhibition of MARK2 (unknown origin)
[7] = biological target: Serine/threonine-protein kinase PAK 2 (Homo sapiens, UniProt Q13177); experiment: Inhibition of PAK2 (unknown origin)
[8] = biological target: Ribosomal protein S6 kinase beta-1 (Homo sapiens, UniProt P23443); experiment: Inhibition of RPS6KB1 (unknown origin)
[9] = Clearance in male rat at 1.13 mg/kg, iv administered as single dose; type: ADME, organism-based; details: in vivo
[10] = test system: Mus musculus; experiment: Antialzheimer activity in 5XFAD mouse assessed as number of Iba positive cells per FOV in somatosensory cortex at 1200 ppm administered as rodent chow starting from 1.5 months and measured after 7 months (reference value: 335 to 848); type: functional; details: route po, time 5.5 months, 4015 h
[11] = Toxicity in wildtype mouse assessed as number of entries to center zone at 1200 ppm administered as rodent chow for 10 to 24 weeks by Open field test (reference value: 19 to 63); details: in vivo, po, time 10-24 weeks
[12] = test system: Mus musculus; experiment: Antialzheimer activity in 5XFAD mouse assessed as amyloidbeta42 level in detergent soluble cortex fraction measured per microgram protein at 1200 ppm administered as rodent chow starting from 1.5 months and measured after 4 months by ELISA (reference value: 0 to 0.063 pg); type: functional; details: route po, time 2.5 months, 1825 h
Procedure, shortened: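 PLX5622 at 1200 ppm in chow given to 5xFAD mice from 1.5 months to 4 or 7 months of age; cortex and thalamus homogenized in TPER (detergent-soluble), pellets re-homogenized in 70% formic acid and spun 100,000 g, 1 h, 4 °C (insoluble); protein by Bradford/Lowry; Aβ species measured by Meso Scale electrochemiluminescence immunoassay, normalized to protein; n = 7–8 per group at 7 months.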

[13] = test system: Mus musculus; experiment: Antialzheimer activity in 5XFAD mouse assessed as average diameter of claudin-5 blood vessels in Thio-S negative thalamus at 1200 ppm administered as rodent chow starting from 1.5 months and measured after 4 months by immunolabeling analysis; type: functional; details: route po, time 2.5 months, 1825 h
[14] = Effect on Csf1r RPKM gene expression in wild type mouse hippocampus at 1200 ppm administered as rodent chow starting from 1.5 months and measured after 7 months by RNA-Seq analysis (reference value: 18.240 to 20.004 RPKM); type: functional; details: route po, time 5.5 months, 4015 h
[15] = Effect on Csf1r RPKM gene expression in 5XFAD mouse cortex at 1200 ppm administered as rodent chow starting from 1.5 months and measured after 7 months by RNA-Seq analysis (reference value: 26.750 to 37.128 RPKM); type: functional; details: route po, time 5.5 months, 4015 h
[16] = Effect on C1qa gene expression in 5XFAD mouse thalamus at 1200 ppm administered as rodent chow starting from 1.5 months and measured after 7 months by RNA-Seq analysis (reference value: 36.243 to 61.660 RPKM); type: functional; details: route po, time 5.5 months, 4015 h
Procedure, shortened: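 WT and 5xFAD mice were treated with 1200 ppm PLX5622 chow or control chow from 1.5 to 7 months of age. Brains were microdissected into cortex, hippocampus and thalamus, and RNA was extracted from tissue powder. Whole-transcriptome RNA-Seq libraries were sequenced, with n = 4 per group per region (48 samples).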

[17] = Effect on Siglech gene expression in wild type mouse cortex at 1200 ppm administered as rodent chow starting from 1.5 months and measured after 7 months by RNA-Seq analysis (reference value: 3.777 to 4.267 RPKM); type: functional; details: route po, time 5.5 months, 4015 h
[18] = Effect on Ctsz gene expression in 5XFAD mouse hippocampus at 1200 ppm administered as rodent chow starting from 1.5 months and measured after 7 months by RNA-Seq analysis (reference value: 34.576 to 51.120 RPKM); type: functional; details: route po, time 5.5 months, 4015 h
[19] = Prevention of Rnf217 gene downregulation in 5XFAD mouse hippocampus assessed as percent change in Reads Per kilo base per Million mapped reads at 1200 ppm administered as rodent chow starting from 1.5 months and measured after 7 months by RNA-Seq analysis (reference value: 66.726 to 80.840 %); type: functional; details: route po, time 5.5 months, 4015 h
[20] = Prevention of Dynll1 gene downregulation in 5XFAD mouse hippocampus assessed as percent change in Reads Per kilo base per Million mapped reads at 1200 ppm administered as rodent chow starting from 1.5 months and measured after 7 months by RNA-Seq analysis (reference value: 79.087 to 86.108 %); type: functional; details: route po, time 5.5 months, 4015 h

Chain of Tyrosine-protein kinase receptor UFO (P30530 whole entry): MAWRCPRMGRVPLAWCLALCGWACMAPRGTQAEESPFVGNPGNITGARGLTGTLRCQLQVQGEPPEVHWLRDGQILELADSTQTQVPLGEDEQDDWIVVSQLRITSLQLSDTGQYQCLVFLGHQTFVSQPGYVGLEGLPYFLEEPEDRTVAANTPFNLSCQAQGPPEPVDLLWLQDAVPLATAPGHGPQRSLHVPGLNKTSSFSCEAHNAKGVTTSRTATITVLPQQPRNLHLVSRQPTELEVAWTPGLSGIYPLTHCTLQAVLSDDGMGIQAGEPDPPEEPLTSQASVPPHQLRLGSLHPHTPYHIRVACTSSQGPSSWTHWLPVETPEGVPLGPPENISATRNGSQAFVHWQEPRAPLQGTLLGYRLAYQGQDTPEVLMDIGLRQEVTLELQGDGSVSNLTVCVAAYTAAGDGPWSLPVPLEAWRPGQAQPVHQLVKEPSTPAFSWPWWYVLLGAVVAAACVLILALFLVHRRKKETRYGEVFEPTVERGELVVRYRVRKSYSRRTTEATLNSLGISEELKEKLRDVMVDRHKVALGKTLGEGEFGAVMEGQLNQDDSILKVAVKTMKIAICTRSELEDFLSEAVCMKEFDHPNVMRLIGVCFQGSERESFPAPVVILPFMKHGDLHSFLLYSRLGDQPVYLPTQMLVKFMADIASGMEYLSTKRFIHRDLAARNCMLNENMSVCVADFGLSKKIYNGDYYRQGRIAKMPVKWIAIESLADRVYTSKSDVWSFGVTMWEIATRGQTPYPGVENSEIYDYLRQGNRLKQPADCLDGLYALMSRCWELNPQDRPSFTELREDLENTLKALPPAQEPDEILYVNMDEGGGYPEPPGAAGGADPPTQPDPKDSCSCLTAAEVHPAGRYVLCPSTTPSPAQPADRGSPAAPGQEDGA
Chain of Cyclin-dependent kinase 1/cyclin B1 (P06493 whole entry): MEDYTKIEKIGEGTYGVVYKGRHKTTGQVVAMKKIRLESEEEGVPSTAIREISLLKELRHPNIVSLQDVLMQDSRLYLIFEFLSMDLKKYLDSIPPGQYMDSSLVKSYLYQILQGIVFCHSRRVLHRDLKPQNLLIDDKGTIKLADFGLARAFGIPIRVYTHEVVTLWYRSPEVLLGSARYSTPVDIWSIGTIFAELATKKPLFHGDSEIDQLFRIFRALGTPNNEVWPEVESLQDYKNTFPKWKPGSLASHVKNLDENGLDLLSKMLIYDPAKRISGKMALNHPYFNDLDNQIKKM
Chain of Cyclin-dependent kinase 1/cyclin B1 (P14635 whole entry, further chain): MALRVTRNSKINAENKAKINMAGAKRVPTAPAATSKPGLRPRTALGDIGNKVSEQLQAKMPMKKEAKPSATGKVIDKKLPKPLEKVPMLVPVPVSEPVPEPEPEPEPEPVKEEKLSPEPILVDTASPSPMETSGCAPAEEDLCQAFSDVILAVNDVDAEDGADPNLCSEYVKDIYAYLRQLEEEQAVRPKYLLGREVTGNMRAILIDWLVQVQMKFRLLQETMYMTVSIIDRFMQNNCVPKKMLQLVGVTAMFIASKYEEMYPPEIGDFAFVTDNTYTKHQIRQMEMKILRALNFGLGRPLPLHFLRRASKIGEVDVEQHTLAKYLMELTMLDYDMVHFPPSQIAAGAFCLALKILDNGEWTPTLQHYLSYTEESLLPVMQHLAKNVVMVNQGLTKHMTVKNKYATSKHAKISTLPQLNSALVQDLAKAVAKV
Chain of Serine/threonine-protein kinase MARK2 (Q7KZI7 whole entry): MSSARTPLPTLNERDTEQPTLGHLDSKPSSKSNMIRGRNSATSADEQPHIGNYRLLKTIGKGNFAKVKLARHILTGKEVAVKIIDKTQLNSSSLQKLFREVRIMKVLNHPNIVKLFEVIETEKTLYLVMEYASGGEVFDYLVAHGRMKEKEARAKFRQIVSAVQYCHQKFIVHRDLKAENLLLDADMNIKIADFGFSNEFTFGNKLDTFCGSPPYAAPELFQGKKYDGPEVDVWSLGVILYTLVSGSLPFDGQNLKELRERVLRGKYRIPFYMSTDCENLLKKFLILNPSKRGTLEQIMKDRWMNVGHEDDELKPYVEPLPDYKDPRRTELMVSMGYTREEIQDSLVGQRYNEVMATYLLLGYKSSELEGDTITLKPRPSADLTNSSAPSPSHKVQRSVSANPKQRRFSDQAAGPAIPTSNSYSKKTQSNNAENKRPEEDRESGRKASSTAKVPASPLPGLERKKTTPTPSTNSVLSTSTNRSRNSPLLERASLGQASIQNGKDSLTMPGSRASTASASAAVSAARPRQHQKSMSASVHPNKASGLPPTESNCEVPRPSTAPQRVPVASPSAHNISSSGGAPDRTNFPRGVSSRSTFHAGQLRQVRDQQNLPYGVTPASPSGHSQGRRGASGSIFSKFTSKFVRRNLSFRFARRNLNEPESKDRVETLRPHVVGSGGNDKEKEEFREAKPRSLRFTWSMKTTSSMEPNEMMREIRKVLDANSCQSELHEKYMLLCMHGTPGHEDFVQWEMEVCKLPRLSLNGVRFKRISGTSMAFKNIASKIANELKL
Chain of Serine/threonine-protein kinase PAK 2 (Q13177 whole entry): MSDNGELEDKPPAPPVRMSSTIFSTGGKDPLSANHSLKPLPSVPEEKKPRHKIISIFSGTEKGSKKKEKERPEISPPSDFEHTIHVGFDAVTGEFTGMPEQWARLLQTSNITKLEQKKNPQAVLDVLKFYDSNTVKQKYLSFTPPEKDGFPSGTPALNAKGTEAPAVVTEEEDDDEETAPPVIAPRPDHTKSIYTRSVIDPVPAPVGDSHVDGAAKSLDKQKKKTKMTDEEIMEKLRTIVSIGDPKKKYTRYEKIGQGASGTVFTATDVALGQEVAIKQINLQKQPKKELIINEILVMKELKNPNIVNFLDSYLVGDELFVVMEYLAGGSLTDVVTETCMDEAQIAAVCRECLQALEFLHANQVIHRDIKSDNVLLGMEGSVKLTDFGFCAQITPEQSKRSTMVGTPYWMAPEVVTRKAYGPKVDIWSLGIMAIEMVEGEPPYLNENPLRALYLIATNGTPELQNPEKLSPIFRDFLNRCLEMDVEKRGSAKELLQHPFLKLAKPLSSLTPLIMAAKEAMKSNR
Chain of MAP kinase-activated protein kinase 5 (Q8IW41 whole entry): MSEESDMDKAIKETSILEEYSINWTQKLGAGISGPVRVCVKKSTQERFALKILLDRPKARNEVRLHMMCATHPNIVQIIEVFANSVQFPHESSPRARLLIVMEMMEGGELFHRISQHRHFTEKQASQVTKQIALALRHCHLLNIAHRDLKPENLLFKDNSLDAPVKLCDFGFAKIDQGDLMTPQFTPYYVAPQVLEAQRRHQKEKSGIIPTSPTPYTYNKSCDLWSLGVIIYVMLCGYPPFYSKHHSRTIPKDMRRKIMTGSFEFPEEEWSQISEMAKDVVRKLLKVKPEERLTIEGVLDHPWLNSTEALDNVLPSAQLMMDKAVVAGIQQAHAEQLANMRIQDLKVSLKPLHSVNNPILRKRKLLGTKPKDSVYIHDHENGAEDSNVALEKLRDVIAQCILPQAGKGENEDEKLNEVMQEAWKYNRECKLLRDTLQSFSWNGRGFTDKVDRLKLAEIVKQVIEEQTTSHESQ
Chain of Ribosomal protein S6 kinase beta-1 (P23443 whole entry): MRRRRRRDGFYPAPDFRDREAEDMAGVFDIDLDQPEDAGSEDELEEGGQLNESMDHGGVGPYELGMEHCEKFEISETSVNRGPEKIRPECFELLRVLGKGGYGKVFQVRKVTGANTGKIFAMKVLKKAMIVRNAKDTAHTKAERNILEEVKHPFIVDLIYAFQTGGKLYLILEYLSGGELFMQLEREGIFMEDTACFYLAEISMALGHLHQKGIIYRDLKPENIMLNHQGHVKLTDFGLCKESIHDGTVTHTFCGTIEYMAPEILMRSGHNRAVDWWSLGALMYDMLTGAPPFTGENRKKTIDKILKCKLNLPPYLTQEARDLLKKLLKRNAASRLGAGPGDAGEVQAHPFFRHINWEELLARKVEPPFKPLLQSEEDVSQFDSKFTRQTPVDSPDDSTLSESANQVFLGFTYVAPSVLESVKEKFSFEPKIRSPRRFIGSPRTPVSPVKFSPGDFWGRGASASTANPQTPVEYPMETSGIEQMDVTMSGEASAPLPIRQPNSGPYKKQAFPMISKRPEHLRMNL
Chain of Tyrosine-protein kinase CSK (P41240 whole entry): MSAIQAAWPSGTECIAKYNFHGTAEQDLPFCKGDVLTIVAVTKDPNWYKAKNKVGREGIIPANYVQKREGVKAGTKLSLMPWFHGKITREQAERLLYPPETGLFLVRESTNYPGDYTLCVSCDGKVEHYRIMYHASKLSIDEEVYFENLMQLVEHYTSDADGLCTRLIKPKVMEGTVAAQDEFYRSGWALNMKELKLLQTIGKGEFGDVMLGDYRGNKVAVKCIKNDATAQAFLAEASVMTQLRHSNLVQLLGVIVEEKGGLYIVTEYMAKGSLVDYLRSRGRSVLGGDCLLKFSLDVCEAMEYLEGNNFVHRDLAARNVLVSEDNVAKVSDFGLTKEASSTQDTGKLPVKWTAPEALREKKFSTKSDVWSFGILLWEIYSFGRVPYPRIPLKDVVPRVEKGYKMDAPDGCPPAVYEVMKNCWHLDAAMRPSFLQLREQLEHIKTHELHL

Structure (SMILES) | Activity [1] | pIC50 [2] | pIC50 [3] | pIC50 [4] | pIC50 [5] | pIC50 [6] | pIC50 [7] | pIC50 [8] | clearance [9] | Activity [10] | Activity [11] | Activity [12] | Activity [13] | Activity [14] | Activity [15] | Activity [16] | Activity [17] | Activity [18] | Activity [19] | Activity [20]
FC(F)(F)c1ccc(CNc2ccc(Cc3c[nH]c4ncc(Cl)cc34)cn2)cn1 [PEXIDARTINIB] | 688.11 um3 |  |  |  |  |  |  |  |  |  |  |  |  |  |  |  |  |  |  | 
COc1ncc(F)cc1CNc1ccc(Cc2c[nH]c3ncc(C)cc23)c(F)n1 [PLX-5622] |  | < 6.00 | < 6.00 | < 6.00 | < 6.00 | < 6.00 | < 6.00 | < 6.00 | 7.7 mL/min/kg | 0 | 14 | 0.006 pg | 1.854 um | 0.238 RPKM | 0.984 RPKM | 0.199 RPKM | 0 RPKM | 16.426 RPKM | 95.371% | 96.141%
